Data reported in ChEMBL document CHEMBL1649446, “Comparative antipneumococcal activities of sulopenem and other drugs” (2009).
Converted amounts (≈) assume the structure as drawn.

Tests used:
Assay type in all cases: functional
[1] = system: Streptococcus pneumoniae; test: Antimicrobial activity against Streptococcus pneumoniae isolate 4755 by agar dilution method
Procedure, shortened: (§1)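 Agar dilution MIC on Mueller-Hinton agar with 5% sheep blood, inocula 10^4 CFU/spot; amoxicillin-clavulanate combined 1:2; S. pneumoniae ATCC 49619 quality control each run.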

[2] = system: Streptococcus pneumoniae; test: Antimicrobial activity against Streptococcus pneumoniae isolate 3455 by agar dilution method
[3] = system: Streptococcus pneumoniae; test: Antimicrobial activity against Streptococcus pneumoniae isolate 3791 by agar dilution method; procedure, shortened: as §1
[4] = system: Streptococcus pneumoniae; test: Antimicrobial activity against Streptococcus pneumoniae 19A by agar dilution method; procedure, shortened: as §1
[5] = system: Streptococcus pneumoniae; test: Antimicrobial activity against Streptococcus pneumoniae isolate 2874 by agar dilution method; procedure, shortened: as §1
[6] = system: Streptococcus pneumoniae; test: Antimicrobial activity against Streptococcus pneumoniae isolate 3260 by agar dilution method
[7] = system: Streptococcus pneumoniae; test: Antimicrobial activity against Streptococcus pneumoniae isolate 3481 by agar dilution method; procedure, shortened: as §1
[8] = system: Streptococcus pneumoniae; test: Antimicrobial activity against Streptococcus pneumoniae isolate 2617 by agar dilution method; procedure, shortened: as §1
[9] = system: Streptococcus pneumoniae; test: Antimicrobial activity against Streptococcus pneumoniae isolate 3263 by agar dilution method
[10] = system: Streptococcus pneumoniae; test: Antimicrobial activity against Streptococcus pneumoniae isolate 3412 by agar dilution method; procedure, shortened: as §1
[11] = system: Streptococcus pneumoniae; test: Antimicrobial activity against Streptococcus pneumoniae isolate 3681 by agar dilution method; procedure, shortened: as §1
[12] = system: Streptococcus pneumoniae; test: Antimicrobial activity against Streptococcus pneumoniae isolate 3587 by agar dilution method
[13] = system: Streptococcus pneumoniae; test: Antimicrobial activity against Streptococcus pneumoniae isolate 1397 by agar dilution method; procedure, shortened: as §1
[14] = system: Streptococcus pneumoniae; test: Antimicrobial activity against penicillin-intermediate Streptococcus pneumoniae by agar dilution method
[15] = system: Streptococcus pneumoniae; test: Antimicrobial activity against Streptococcus pneumoniae isolate 1394 by agar dilution method
[16] = system: Streptococcus pneumoniae; test: Antimicrobial activity against Streptococcus pneumoniae isolate 3458 by agar dilution method
[17] = system: Streptococcus pneumoniae; test: Antimicrobial activity against Streptococcus pneumoniae isolate 1564 by agar dilution method
[18] = system: Streptococcus pneumoniae; test: Antimicrobial activity against Streptococcus pneumoniae isolate 24 by agar dilution method
[19] = system: Streptococcus pneumoniae; test: Antimicrobial activity against Streptococcus pneumoniae isolate 3282 by agar dilution method
[20] = system: Streptococcus pneumoniae; test: Antimicrobial activity against Streptococcus pneumoniae isolate 1424 by agar dilution method; procedure, shortened: as §1
[21] = system: Streptococcus pneumoniae; test: Antimicrobial activity against Streptococcus pneumoniae isolate 3275 by agar dilution method; procedure, shortened: as §1
[22] = system: Streptococcus pneumoniae; test: Antimicrobial activity against penicillin-resistant Streptococcus pneumoniae by agar dilution method; procedure, shortened: as §1
[23] = system: Streptococcus pneumoniae; test: Antimicrobial activity against Streptococcus pneumoniae isolate 2686 by agar dilution method; procedure, shortened: as §1
[24] = system: Streptococcus pneumoniae; test: Antimicrobial activity against Streptococcus pneumoniae isolate 1384 by agar dilution method; procedure, shortened: as §1
[25] = system: Streptococcus pneumoniae; test: Antimicrobial activity against Streptococcus pneumoniae isolate 37 by agar dilution method; procedure, shortened: as §1
[26] = system: Streptococcus pneumoniae; test: Antimicrobial activity against Streptococcus pneumoniae isolate 33 by agar dilution method; procedure, shortened: as §1
[27] = system: Streptococcus pneumoniae; test: Antimicrobial activity against Streptococcus pneumoniae isolate 1146 by agar dilution method; procedure, shortened: as §1
[28] = system: Streptococcus pneumoniae; test: Antimicrobial activity against Streptococcus pneumoniae isolate 1147 by agar dilution method; procedure, shortened: as §1
[29] = system: Streptococcus pneumoniae; test: Antimicrobial activity against Streptococcus pneumoniae isolate 4747 by agar dilution method; procedure, shortened: as §1
[30] = system: Streptococcus pneumoniae; test: Antimicrobial activity against penicillin-susceptible Streptococcus pneumoniae by agar dilution method
[31] = system: Streptococcus pneumoniae; test: Antimicrobial activity against Streptococcus pneumoniae isolate 1055 by agar dilution method
[32] = system: Streptococcus pneumoniae; test: Antimicrobial activity against Streptococcus pneumoniae isolate 2880 by agar dilution method; procedure, shortened: as §1
[33] = system: Streptococcus pneumoniae; test: Antimicrobial activity against Streptococcus pneumoniae isolate 2688 by agar dilution method; procedure, shortened: as §1
[34] = system: Streptococcus pneumoniae; test: Antimicrobial activity against Streptococcus pneumoniae isolate 3374 by agar dilution method; procedure, shortened: as §1
[35] = system: Streptococcus pneumoniae; test: Antimicrobial activity against Streptococcus pneumoniae isolate 3346 by agar dilution method
[36] = system: Streptococcus pneumoniae; test: Antimicrobial activity against Streptococcus pneumoniae 11 by time-kill analysis
Procedure, shortened: (§2)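 Time-kill in cation-adjusted Mueller-Hinton broth with 5% lysed horse blood; inocula 5 × 105 to 5 × 10^6 CFU/ml; drugs at MIC, 2× and 4× MIC; 35°C shaking water bath; viable counts at 0, 3, 6, 12, 24 h. Bactericidal = ≥3 log10 CFU/ml (99.9%) drop from original inoculum; 90%/99%/99.9% killing scored per strain.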

[37] = system: Streptococcus pneumoniae; test: Antimicrobial activity against Streptococcus pneumoniae 5 by time-kill analysis
Procedure, shortened: as §2, with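 “12 and” for “12,”, “if” for “=”, “reduction” for “drop”, “90% and 99%” for “90%/99%/99.9%”, “also scored.” for “scored per strain.”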

[38] = system: Streptococcus pneumoniae; test: Antimicrobial activity against Streptococcus pneumoniae 7 by time-kill analysis; procedure, shortened: as §2
[39] = system: Streptococcus pneumoniae; test: Antimicrobial activity against Streptococcus pneumoniae 10 by time-kill analysis; procedure, shortened: as §2
[40] = system: Streptococcus pneumoniae; test: Antimicrobial activity against Streptococcus pneumoniae 4 by time-kill analysis; procedure, shortened: as §2
[41] = system: Streptococcus pneumoniae; test: Antimicrobial activity against Streptococcus pneumoniae 9 by time-kill analysis
Procedure, shortened: as §2, with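 “12 and” for “12,”, “if” for “=”, “reduction” for “drop”, “90% and 99%” for “90%/99%/99.9%”, “also scored.” for “scored per strain.”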

[42] = system: Streptococcus pneumoniae; test: Antimicrobial activity against Streptococcus pneumoniae 8 by time-kill analysis; procedure, shortened: as §2
[43] = system: Streptococcus pneumoniae; test: Antimicrobial activity against Streptococcus pneumoniae 6 by time-kill analysis; procedure, shortened: as §2
[44] = system: Streptococcus pneumoniae; test: Antimicrobial activity against Streptococcus pneumoniae 2 by time-kill analysis; procedure, shortened: as §2
[45] = system: Streptococcus pneumoniae; test: Antimicrobial activity against Streptococcus pneumoniae 12 by time-kill analysis; procedure, shortened: as §2
[46] = system: Streptococcus pneumoniae; test: Antimicrobial activity against Streptococcus pneumoniae 1 by time-kill analysis
Procedure, shortened: as §2, with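 “12 and” for “12,”, “if” for “=”, “reduction” for “drop”, “90% and 99%” for “90%/99%/99.9%”, “also scored.” for “scored per strain.”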

[47] = system: Streptococcus pneumoniae; test: Antimicrobial activity against Streptococcus pneumoniae 3 by time-kill analysis; procedure, shortened: as §2

CC[C@H]1OC(=O)[C@H](C)[C@@H](O[C@H]2C[C@@](C)(OC)[C@@H](O)[C@H](C)O2)[C@H](C)[C@@H](O[C@@H]2O[C@H](C)C[C@H](N(C)C)[C@H]2O)[C@](C)(OC)C[C@@H](C)C(=O)[C@H](C)[C@@H](O)[C@]1(C)O [CLARITHROMYCIN]
MIC [1]: > 64 µg/mL
MIC [2]: > 64 µg/mL
MIC [3]: 32 µg/mL (≈ 42.8 µM)
MIC50 [4]: > 64 µg/mL
MIC90 [4]: > 64 µg/mL
MIC [5]: 32 µg/mL (≈ 42.8 µM)
MIC [6]: > 64 µg/mL
MIC [7]: > 64 µg/mL
MIC [8]: 0.03 µg/mL (≈ 0.0401 µM)
MIC [9]: > 64 µg/mL
MIC [10]: 32 µg/mL (≈ 42.8 µM)
MIC [11]: 0.03 µg/mL (≈ 0.0401 µM)
MIC [12]: > 64 µg/mL
MIC [13]: 64 µg/mL (≈ 85.6 µM)
MIC50 [14]: 1 µg/mL (≈ 1.34 µM)
MIC90 [14]: > 64 µg/mL
MIC [15]: 64 µg/mL (≈ 85.6 µM)
MIC [16]: > 64 µg/mL
MIC [17]: 32 µg/mL (≈ 42.8 µM)
MIC [18]: > 64 µg/mL
MIC [19]: > 64 µg/mL
MIC [20]: 16 µg/mL (≈ 21.4 µM)
MIC [21]: > 64 µg/mL
MIC50 [22]: 0.06 µg/mL (≈ 0.0802 µM)
MIC [23]: 16 µg/mL (≈ 21.4 µM)
MIC [24]: 64 µg/mL (≈ 85.6 µM)
MIC [25]: > 64 µg/mL
MIC [26]: 0.03 µg/mL (≈ 0.0401 µM)
MIC [27]: 2 µg/mL (≈ 2.67 µM)
MIC [28]: 1 µg/mL (≈ 1.34 µM)
MIC [29]: 64 µg/mL (≈ 85.6 µM)
MIC50 [30]: 0.5 µg/mL (≈ 0.668 µM)
MIC90 [30]: > 64 µg/mL
MIC [31]: 32 µg/mL (≈ 42.8 µM)
MIC [32]: 8 µg/mL (≈ 10.7 µM)
MIC [33]: 32 µg/mL (≈ 42.8 µM)
MIC [34]: 32 µg/mL (≈ 42.8 µM)
MIC [35]: > 64 µg/mL

COCC1=C(C(=O)O)N2C(=O)[C@@H](NC(=O)/C(=N\OC)c3csc(N)n3)[C@H]2SC1 [CEFPODOXIME]
MIC [1]: 4 µg/mL (≈ 9.36 µM)
MIC [36]: 4 µg/mL (≈ 9.36 µM)
MIC [2]: 4 µg/mL (≈ 9.36 µM)
MIC [3]: 4 µg/mL (≈ 9.36 µM)
MIC50 [4]: 8 µg/mL (≈ 18.7 µM)
MIC90 [4]: 8 µg/mL (≈ 18.7 µM)
MIC [37]: 8 µg/mL (≈ 18.7 µM)
MIC [5]: 4 µg/mL (≈ 9.36 µM)
MIC [6]: 2 µg/mL (≈ 4.68 µM)
MIC [7]: 4 µg/mL (≈ 9.36 µM)
MIC [8]: 2 µg/mL (≈ 4.68 µM)
MIC [38]: 4 µg/mL (≈ 9.36 µM)
MIC [9]: 4 µg/mL (≈ 9.36 µM)
MIC [10]: 4 µg/mL (≈ 9.36 µM)
MIC [39]: 0.25 µg/mL (≈ 0.585 µM)
MIC [40]: 8 µg/mL (≈ 18.7 µM)
MIC [41]: 0.25 µg/mL (≈ 0.585 µM)
MIC [11]: 4 µg/mL (≈ 9.36 µM)
MIC [12]: 4 µg/mL (≈ 9.36 µM)
MIC [13]: 4 µg/mL (≈ 9.36 µM)
MIC50 [14]: 0.25 µg/mL (≈ 0.585 µM)
MIC90 [14]: 2 µg/mL (≈ 4.68 µM)
MIC [15]: 8 µg/mL (≈ 18.7 µM)
MIC [16]: 4 µg/mL (≈ 9.36 µM)
MIC [17]: 32 µg/mL (≈ 74.9 µM)
MIC [42]: 4 µg/mL (≈ 9.36 µM)
MIC [18]: 2 µg/mL (≈ 4.68 µM)
MIC [19]: 2 µg/mL (≈ 4.68 µM)
MIC [20]: 4 µg/mL (≈ 9.36 µM)
MIC [43]: 0.5 µg/mL (≈ 1.17 µM)
MIC [21]: 1 µg/mL (≈ 2.34 µM)
MIC50 [22]: 4 µg/mL (≈ 9.36 µM)
MIC90 [22]: 8 µg/mL (≈ 18.7 µM)
MIC [23]: 8 µg/mL (≈ 18.7 µM)
MIC [44]: 0.016 µg/mL (≈ 0.0374 µM)
MIC [24]: 4 µg/mL (≈ 9.36 µM)
MIC [25]: 4 µg/mL (≈ 9.36 µM)
MIC [26]: 4 µg/mL (≈ 9.36 µM)
MIC [27]: 8 µg/mL (≈ 18.7 µM)
MIC [28]: 8 µg/mL (≈ 18.7 µM)
MIC [45]: 2 µg/mL (≈ 4.68 µM)
MIC [46]: 0.03 µg/mL (≈ 0.0702 µM)
MIC [29]: 2 µg/mL (≈ 4.68 µM)
MIC [30]: 0.03 µg/mL (≈ 0.0702 µM)
MIC50 [30]: 0.03 µg/mL (≈ 0.0702 µM)
MIC90 [30]: 0.06 µg/mL (≈ 0.14 µM)
MIC [31]: 2 µg/mL (≈ 4.68 µM)
MIC [32]: 2 µg/mL (≈ 4.68 µM)
MIC [33]: 32 µg/mL (≈ 74.9 µM)
MIC [34]: 4 µg/mL (≈ 9.36 µM)
MIC [35]: 4 µg/mL (≈ 9.36 µM)
MIC [47]: 0.5 µg/mL (≈ 1.17 µM)
